Reference: ChEMBL document CHEMBL1795205, “The new 5- or 6-azapyrimidine and cyanuric acid derivatives of l-ascorbic acid bearing the free C-5 hydroxy or C-4 amino group at the ethylenic spacer: CD-spectral absolute configuration determination and biological activity evaluations” (Eur J Med Chem, 2011)
pIC50: −log10 of the molar value. Calls of active or inactive are those of the source. The rule behind the calls is not given here.

Columns and labels:
[1] = test system: MIA PaCa-2; experiment: Induction of cell cycle arrest in human MIAPaCa2 cells assessed as accumulation at subG1 phase at 1 uM after 48 hrs by flow cytometry (reference value: 0.20 +/- 0.06%); type: functional
[2] = test system: MIA PaCa-2; experiment: Induction of cell cycle arrest in human MIAPaCa2 cells assessed as accumulation at G2/M phase at 5 uM after 48 hrs by flow cytometry (reference value: 9.35 +/- 0.92%); type: functional
[3] = test system: MIA PaCa-2; experiment: Induction of cell cycle arrest in human MIAPaCa2 cells assessed as accumulation at subG1 phase at 5 uM after 48 hrs by flow cytometry (reference value: 0.20 +/- 0.06%); type: functional
[4] = test system: SW-620; experiment: Induction of cell cycle arrest in human SW620 cells assessed as accumulation at G1 phase at 1 uM after 24 hrs by flow cytometry (reference value: 51.6 +/- 0.07%); type: functional
[5] = test system: SW-620; experiment: Induction of cell cycle arrest in human SW620 cells assessed as accumulation at G2/M phase at 1 uM after 24 hrs by flow cytometry (reference value: 10.7 +/- 0.07%); type: functional
[6] = test system: SW-620; experiment: Induction of cell cycle arrest in human SW620 cells assessed as accumulation at S phase at 1 uM after 24 hrs by flow cytometry (reference value: 37.7 +/- 0.01%); type: functional
[7] = test system: SW-620; experiment: Induction of cell cycle arrest in human SW620 cells assessed as accumulation at subG1 phase at 1 uM after 24 hrs by flow cytometry (reference value: 0.37 +/- 0.36%); type: functional
[8] = test system: SW-620; experiment: Induction of cell cycle arrest in human SW620 cells assessed as accumulation at G1 phase at 5 uM after 24 hrs by flow cytometry (reference value: 51.6 +/- 0.07%); type: functional
[9] = test system: SW-620; experiment: Induction of cell cycle arrest in human SW620 cells assessed as accumulation at G2/M phase at 5 uM after 24 hrs by flow cytometry (reference value: 10.7 +/- 0.07%); type: functional
[10] = test system: SW-620; experiment: Induction of cell cycle arrest in human SW620 cells assessed as accumulation at S phase at 5 uM after 24 hrs by flow cytometry (reference value: 37.7 +/- 0.01%); type: functional
[11] = test system: SW-620; experiment: Induction of cell cycle arrest in human SW620 cells assessed as accumulation at G2/M phase at 1 uM after 48 hrs by flow cytometry (reference value: 11.9 +/- 2.33%); type: functional
[12] = test system: SW-620; experiment: Induction of cell cycle arrest in human SW620 cells assessed as accumulation at S phase at 1 uM after 48 hrs by flow cytometry (reference value: 41.7 +/- 2.47%); type: functional
[13] = test system: HeLa; experiment: Induction of cell cycle arrest in human HeLa cells assessed as accumulation at G1 phase at 1 uM after 24 hrs by flow cytometry relative to control; type: functional
Outline: (§1)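 Cells were seeded at 3×10⁵ per well in 6-well plates and treated after overnight incubation for 24 and 48 h. They were trypsinized, washed three times in PBS, fixed in cold ethanol and stored at −20 °C. Pellets were washed twice in PBS and treated with RNase A at 37 °C for 15 min, then stained with PI for 30 min in the dark. DNA content was measured by flow cytometry.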

[14] = test system: HeLa; experiment: Induction of cell cycle arrest in human HeLa cells assessed as accumulation at G2/M phase at 1 uM after 24 hrs by flow cytometry relative to control; type: functional; outline: as §1
[15] = test system: HeLa; experiment: Induction of cell cycle arrest in human HeLa cells assessed as accumulation at S phase at 1 uM after 24 hrs by flow cytometry relative to control; type: functional; outline: as §1
[16] = test system: HeLa; experiment: Induction of cell cycle arrest in human HeLa cells assessed as accumulation at G1 phase at 5 uM after 24 hrs by flow cytometry relative to control; type: functional; outline: as §1
[17] = test system: HeLa; experiment: Induction of cell cycle arrest in human HeLa cells assessed as accumulation at G2/M phase at 5 uM after 24 hrs by flow cytometry relative to control; type: functional; outline: as §1
[18] = test system: HeLa; experiment: Induction of cell cycle arrest in human HeLa cells assessed as accumulation at S phase at 5 uM after 24 hrs by flow cytometry relative to control; type: functional; outline: as §1
[19] = test system: HeLa; experiment: Induction of cell cycle arrest in human HeLa cells assessed as accumulation at G2/M phase at 1 uM after 48 hrs by flow cytometry relative to control; type: functional; outline: as §1
[20] = test system: HeLa; experiment: Induction of cell cycle arrest in human HeLa cells assessed as accumulation at subG1 phase at 5 uM after 48 hrs by flow cytometry relative to control; type: functional; outline: as §1
[21] = test system: HeLa; experiment: Cytostatic activity against human HeLa cells assessed as inhibition of cell proliferation after 72 hrs by MTT assay; type: functional, cell-based
Outline: (§2)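 Monolayer cells grown in DMEM with 10% FBS were seeded on day 0 at 3000–6000 cells/well, set by each line's doubling time. Agents were added the next step in five 10-fold dilutions (0.01–100) for 72 h, with DMSO ≤0.1% and a solvent control. MTT absorbance was converted to percentage growth versus untreated wells on the same plate. Where all PGs exceeded 50, the top concentration was reported as ">". ANOVA/Tukey, p<0.05.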

[22] = test system: MCF7; experiment: Cytostatic activity against human MCF7 cells assessed as inhibition of cell proliferation after 72 hrs by MTT assay; type: functional, cell-based; settings: MCF7, 72 h; outline: as §2
[23] = test system: HepG2; experiment: Cytostatic activity against human HepG2 cells assessed as inhibition of cell proliferation after 72 hrs by MTT assay; type: functional, cell-based; settings: HepG2, 72 h; outline: as §2
[24] = test system: WI-38; experiment: Cytotoxicity against human WI38 cells assessed as inhibition of cell proliferation after 72 hrs by MTT assay; type: cell-based; settings: WI-38, 72 h; outline: as §2
[25] = test system: SW-620; experiment: Induction of apoptosis in human SW620 cells at 1 to 5 uM after 24 to 48 hrs by annexin V/PI staining; type: functional, cell-based
Outline: (§3)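 Cells were seeded on slides, incubated 24 h, then exposed to compound for 24 and 48 h. They were washed with PBS and binding buffer, incubated with annexin-V for 10 min, washed with binding buffer, and stained with PI.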

[26] = test system: HeLa; experiment: Induction of apoptosis in human HeLa cells at 1 to 5 uM after 24 to 48 hrs by annexin V/PI staining; type: functional, cell-based; outline: as §3
[27] = test system: MIA PaCa-2; experiment: Induction of cell cycle arrest in human MIAPaCa2 cells assessed as accumulation at G1 phase at 1 uM after 24 hrs by flow cytometry (reference value: 55.4 +/- 0.01%); type: functional; outline: as §1
[28] = test system: MIA PaCa-2; experiment: Induction of cell cycle arrest in human MIAPaCa2 cells assessed as accumulation at G2/M phase at 1 uM after 24 hrs by flow cytometry (reference value: 10.3 +/- 0.07%); type: functional
[29] = test system: MIA PaCa-2; experiment: Induction of cell cycle arrest in human MIAPaCa2 cells assessed as accumulation at S phase at 1 uM after 24 hrs by flow cytometry (reference value: 34.3 +/- 0.07%); type: functional
[30] = test system: MIA PaCa-2; experiment: Induction of cell cycle arrest in human MIAPaCa2 cells assessed as accumulation at subG1 phase at 5 uM after 24 hrs by flow cytometry (reference value: 0.32 +/- 0.009%); type: functional
[31] = test system: MIA PaCa-2; experiment: Induction of cell cycle arrest in human MIAPaCa2 cells assessed as accumulation at S phase at 1 uM after 48 hrs by flow cytometry (reference value: 46 +/- 8.13%); type: functional
[32] = test system: MIA PaCa-2; experiment: Induction of apoptosis in human MIAPaCa2 cells at 1 to 5 uM after 24 to 48 hrs by annexin V-/PI staining

Question: How did the Activity [1] turn out when `Nc1ncn(C/C=C2\OC(=O)C(OCc3ccccc3)=C2OCc2ccccc2)c(=O)n1` was run?
Answer: The Activity was 0.18%.

Question: And the Activity [2]?
Answer: The Activity was 10.2%.

Question: And the Activity [3]?
Answer: The Activity was 0.31%.

Question: What about the Activity [4] of the same molecule?
Answer: Its Activity is 41.3%.

Question: What about the Activity [5] of the same molecule?
Answer: The Activity was 8.15%.

Question: And the Activity [6]?
Answer: Its Activity is 50.5%.

Question: What about the Activity [7] of the same molecule?
Answer: Its Activity is 0.56%.

Question: What about the Activity [8] of the same molecule?
Answer: Its Activity is 24.1%.

Question: What about the Activity [9] of the same molecule?
Answer: Its Activity is 17.7%.

Question: What about the Activity [10] of the same molecule?
Answer: The Activity was 58.3%.

Question: And the Activity [11]?
Answer: The Activity was 17.9%.

Question: What about the Activity [12] of the same molecule?
Answer: The Activity was 58.9%.

Question: And the Activity [13]?
Answer: Its Activity is 29.4%.

Question: What about the Activity [14] of the same molecule?
Answer: The Activity was 11.9%.

Question: And the Activity [15]?
Answer: The Activity was 58.8%.

Question: And the Activity [16]?
Answer: Its Activity is 16.5%.

Question: What about the Activity [17] of the same molecule?
Answer: The Activity was 11.5%.

Question: And the Activity [18]?
Answer: Its Activity is 72.1%.

Question: What about the Activity [19] of the same molecule?
Answer: The Activity was 14.4%.

Question: What about the Activity [20] of the same molecule?
Answer: The Activity was 0.23%.

Question: And the pIC50 [21]?
Answer: Its pIC50 is 5.23.

Question: What about the pIC50 [22] of the same molecule?
Answer: The pIC50 was 5.46.

Question: And the pIC50 [23]?
Answer: The pIC50 was 5.57.

Question: What about the pIC50 [24] of the same molecule?
Answer: Its pIC50 is 5.33.

Question: And the Activity [25]?
Answer: Its Activity is “inactive”.

Question: What about the Activity [26] of the same molecule?
Answer: Its Activity is “inactive”.

Question: And the Activity [27]?
Answer: Its Activity is 55.6%.

Question: And the Activity [28]?
Answer: The Activity was 14.9%.

Question: And the Activity [29]?
Answer: The Activity was 29.5%.

Question: What about the Activity [30] of the same molecule?
Answer: The Activity was 0.21%.

Question: And the Activity [31]?
Answer: The Activity was 64.2%.

Question: What about the Activity [32] of the same molecule?
Answer: The Activity was “inactive”.
